This is an account of results in ChEMBL document CHEMBL4673298, “Exploration of Structure-Activity Relationship of Aromatic Aldehydes Bearing Pyridinylmethoxy-Methyl Esters as Novel Antisickling Agents” (J Med Chem, 2020).

Molecules are shown by their SMILES. Calls of active or inactive are those of the source. No cut-off for these calls is given here. Where only a bound is given, the exact number is not on record here.

Data set [1] can be described thus: Induction of in-vivo hemoglobin-O2 affinity shifts in C57BL/6 mouse at 150 mg/kg, ip dosed as single administration measured after 6 hrs by oxygen equilibrium curve study. The format is functional. In a few lines:
(§1)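 C57BL/6 mice (3 male, 3 female) receive a single intraperitoneal dose of 150 mg/kg. Blood is drawn by submandibular bleeding before dosing and at 1, 3 and 6 h, then hemolyzed. Hb modification and Hb-O2 affinity shift are measured; n = 6.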

Data set [2] has as its system Mus musculus. The data set can be described thus: Induction of in-vivo hemoglobin-O2 affinity shifts in C57BL/6 mouse at 150 mg/kg, ip dosed as single administration measured after 3 to 6 hrs by oxygen equilibrium curve study. The format is functional, organism-based. To be noted: time 3-6 hrs, TDE = time-dependent effect. In a few lines: as §1
The subject of data set [3] is Mus musculus. The data set can be described thus: Induction of in-vivo modification of intracellular hemoglobin in C57BL/6 mouse at 150 mg/kg, ip dosed as single administration measured after 1 to 6 hrs by cation-exchange HPLC analysis. The format is functional, organism-based. To be noted: time 1-6 hrs, TDE = time-dependent effect. In a few lines: as §1
Data set [4] is described as follows: Stability in human whole blood assessed as parent compound level at 1 mM incubated for 24 hrs by reversed-phase HPLC analysis. It is filed as ADME, tissue-based. To be noted: read-out: Stabilty. An outline of the steps:
(§2)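 Normal whole blood, hematocrit 30%, incubated with or without compound at 0.5 or 1 mM at 37 °C. Aliquots taken at 0, 4, 8, 24 h are deproteinized with 0.1 M formic acid in acetonitrile at 60–65 °C for 30 min, centrifuged and filtered. Reversed-phase C18 HPLC uses a 0.1% formic acid water/acetonitrile gradient, detection at 261 nm. Parent and carboxylic acid analogue are quantified; the acid serves as reference.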

Data set [5] in a line: Stability in human whole blood assessed as parent compound level at 0.5 mM incubated for 24 hrs by reversed-phase HPLC analysis. It is filed as ADME, tissue-based. Conditions: read-out: Stabilty. In a few lines: as §2
Data set [6] is described as follows: Drug metabolism in human whole blood assessed as carboxylic acid analogue formation at 0.5 to 1 mM incubated up to 24 hrs by reversed-phase HPLC analysis. Conditions: 1000 µM, dose 0.5-1 mM. It is filed as ADME, tissue-based. In a few lines: as §2
Data set [7] has as its system Red blood cell. The data set can be described thus: Binding affinity to Hemoglobin in sickle cell RBCs from blood isolated from patient with homozygous SS assessed as increase in Hb affinity shift for oxygen at 2 mM under hypoxic conditions incubated for 2 hrs by oxygen equilibrium curve study. The format is tissue-based. Conditions: Homo sapiens. An outline of the steps:
(§3)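 SS blood, hematocrit 20%, incubated under air with compound (0.5, 1, 2 mM) at 37 °C for 1 h, then hypoxic (2.5% O2/97.5% N2) at 37 °C for 2 h. Cells are washed in PBS and hemolyzed hypotonically. Lysate in 0.1 M potassium phosphate pH 7.0 is run by Hemox analysis for P50. ΔP50 is given as percent of DMSO control. Three biological replicates, mean ± SD.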

The subject of data set [8] is Red blood cell. The data set can be described thus: Binding affinity to Hemoglobin in sickle cell RBCs from blood isolated from patient with homozygous SS assessed as increase in Hb affinity shift for oxygen at 1 mM under hypoxic conditions incubated for 2 hrs by oxygen equilibrium curve study. The format is tissue-based. To be noted: Homo sapiens. In a few lines: as §3

In data set [9] the test system is Red blood cell. The data set can be described thus: Binding affinity to Hemoglobin in sickle cell RBCs from blood isolated from patient with homozygous SS assessed as increase in hemoglobin modification at 0.5 mM under hypoxic conditions incubated for 2 hrs […]. The format is tissue-based. Conditions: Homo sapiens. An outline of the steps:
(§4)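 SS blood, hematocrit 20%, incubated under air with compound (0.5, 1, 2 mM) at 37 °C for 1 h, then hypoxic (2.5% O2/97.5% N2) at 37 °C for 2 h. Cells are washed and hemolyzed. Lysate is run on weak cation-exchange HPLC to quantify Hb adduct (modified Hb). Three biological replicates, mean ± SD.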

The test system of data set [10] is Red blood cell. The data set can be described thus: Binding affinity to Hemoglobin in sickle cell RBCs from blood isolated from patient with homozygous SS assessed as increase in hemoglobin modification at 1 mM under hypoxic conditions incubated for 2 hrs […]. It is filed as tissue-based. Conditions: Homo sapiens. An outline of the steps: as §4

Data set [11] concerns Red blood cell. The data set can be described thus: Binding affinity to Hemoglobin in sickle cell RBCs from blood isolated from patient with homozygous SS assessed as increase in hemoglobin modification at 2 mM under hypoxic conditions incubated for 2 hrs […]. It is filed as tissue-based. Conditions: Homo sapiens. An outline of the steps:
as §4

In data set [12] the test system is Red blood cell. The data set can be described thus: Binding affinity to Hemoglobin in sickle cell RBCs from blood isolated from patient with homozygous SS assessed as increase in hemoglobin modification under hypoxic conditions incubated for 2 hrs […]. It is filed as tissue-based. To be noted: Homo sapiens. An outline of the steps: as §4

In data set [13] the test system is Red blood cell. The data set can be described thus: Binding affinity to Hemoglobin in sickle cell RBCs from blood isolated from patient with homozygous SS assessed as increase in Hb affinity for oxygen under hypoxic conditions incubated for 2 hrs by oxygen equilibrium curve study. It is filed as tissue-based. Conditions: Homo sapiens. In a few lines:
as §3

Data set [14] in a line: Inhibition of sickling in sickle cell RBCs from blood isolated from patient with homozygous SS at 1 mM under hypoxic conditions incubated for 2 hrs. It is filed as functional. To be noted: Homo sapiens, Erythrocyte. An outline of the steps:
(§5)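 SS blood, hematocrit 20%, preincubated under air with compound (0.5, 1, 2 mM) for 1 h at 37 °C, then 2 h hypoxia (2.5% O2/97.5% N2) at 37 °C. Aliquots are fixed in 2% glutaraldehyde without air exposure. Cell morphology is scored from bright-field images at 40×. Three biological replicates, mean ± SD.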

The nature of data set [15]: Inhibition of sickling in sickle cell RBCs from blood isolated from patient with homozygous SS at 2 mM under hypoxic conditions incubated for 2 hrs. It is filed as functional. Conditions: Homo sapiens, Erythrocyte. In a few lines: as §5
The nature of data set [16]: Inhibition of sickling in sickle cell RBCs from blood isolated from patient with homozygous SS at 0.5 mM under hypoxic conditions incubated for 2 hrs. The format is functional. To be noted: Homo sapiens, Erythrocyte. An outline of the steps:
as §5

The subject of the next data set is Erythrocyte. The data set can be described thus: Inhibition of sickling in sickle cell RBCs from blood isolated from patient with homozygous SS under hypoxic conditions incubated for 2 hrs. It is filed as functional, tissue-based. Conditions: Homo sapiens. In a few lines: as §5
For data set [17], the species on record is Homo sapiens. The data set can be described thus: Binding affinity to Hemoglobin in normal human whole blood assessed as increase in Hb affinity for oxygen at 2 mM by oxygen equilibrium curve study. The format is tissue-based. In a few lines: (§6)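 Normal human whole blood, hematocrit 30%, incubated with or without compound in DMSO (0.5, 1.0 or 2.0 mM; 2 mM for the time course) at 37 °C. The blood is tonometered about 7 min at 37 °C against gas with 0.804, 2.935 and 5.528% O2 (6, 20, 40 mmHg). sO2 and pO2 are read on a blood gas analyzer. ΔP50% is taken relative to no compound. Time course sampled at 1, 2, 4, 8, 12, 24 h.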

Data set [18] has as its system Red blood cell. The data set can be described thus: Binding affinity to Hemoglobin in sickle cell RBCs from blood isolated from patient with homozygous SS assessed as increase in Hb affinity shift for oxygen at 0.5 mM under hypoxic conditions incubated for 2 hrs by oxygen equilibrium curve study. The format is tissue-based. Conditions: Homo sapiens. An outline of the steps: as §3

For data set [19], the species on record is Homo sapiens. The data set can be described thus: Binding affinity to Hemoglobin in normal human whole blood assessed as increase in Hb affinity for oxygen incubated for 1.5 hrs by oxygen equilibrium curve study. It is filed as tissue-based. In a few lines:
as §6

Data set [20] can be described thus: Induction of in-vivo modification of intracellular hemoglobin in C57BL/6 mouse at 150 mg/kg, ip dosed as single administration measured after 6 hrs by cation-exchange HPLC analysis.
Data set [21] is filed under the species Homo sapiens. The data set can be described thus: Binding affinity to Hemoglobin in normal human whole blood assessed as increase in Hb affinity for oxygen at 2 mM incubated for 1 to 24 hrs by oxygen equilibrium curve study. It is filed as tissue-based. To be noted: time 1-24 hrs. In a few lines: as §6
The species named for data set [22] is Homo sapiens. The data set can be described thus: Binding affinity to Hemoglobin in normal human whole blood assessed as increase in Hb affinity for oxygen at 2 mM incubated for 24 hrs by oxygen equilibrium curve study. It is filed as tissue-based. In a few lines:
as §6

Consider `COC(=O)c1cccc(COc2cccc(O)c2C=O)n1`, for which the Activity was 5.5% in data set [1]; “Tde” in the data set with Mus musculus [2]; “Tde” with Mus musculus [3]; 48.6% in the data set on Red blood cell [7]; 29.2% in the data set on Red blood cell [8]; 29.2% in the data set with Red blood cell [9]. The Activity in the data set on Red blood cell [10] is 81.1%; in the data set with Red blood cell [11] it was 100%; with Red blood cell [12], “Dose-dependent effect”; in the data set with Red blood cell [13], “Dose-dependent effect”; in the data set on Red blood cell [18] it was 5.4%; in data set [20], 9.6%. In data set [4], the remaining at 24 h, 1000 µM is 83%. Besides, the remaining at 24 h, 500 µM in [5] is 89%. The Drug metabolism entry in data set [6] was “Metabolite_Detected”. In [14], the inhibition (commonly how much of the control response was suppressed) at 1000 µM turned out to be 54.2%. The compound also yielded an inhibition at 2000 µM in data set [15] of 93.2%. This compound gave an inhibition at 500 µM in data set [16] of 7.6%. Further, the inhibition entry with Erythrocyte was “Dose-dependent effect”. The result in the data set filed under Homo sapiens [17] and in the data set filed under Homo sapiens [19] was inactive.

For `COc1cc(C=O)ccc1O`, the Activity in the data set listed under Homo sapiens [21] amounted to 21%.

In the case of `COC(=O)c1cccnc1COc1cccc(O)c1C=O`, the Activity in [1] was 14.5%; with Mus musculus [2], “Tde”; in the data set with Mus musculus [3] it was “Tde”; in the data set on Red blood cell [7] it was 39.6%; with Red blood cell [8], 18.8%; with Red blood cell [9] it was 46%. The Activity in the data set on Red blood cell [10] is 64.4%; in the data set with Red blood cell [11], 90.8%; in the data set with Red blood cell [12] it was “Dose-dependent effect”; with Red blood cell [13] it was “Dose-dependent effect”; in the data set listed under Homo sapiens [17] (TDE = time-dependent effect) it was “Tde”; in the data set with Red blood cell [18] it was 12.2%. Besides, the figures for the Activity entry (in the data set filed under Homo sapiens [19]; in [20]) were “Dose-dependent effect” and 16.9%, respectively. The remaining at 24 h, 1000 µM in data set [4] is 78%. Besides, the remaining at 24 h, 500 µM in [5] amounted to 81%. Further, the Drug metabolism entry in data set [6] is given as “Metabolite_Detected”. The same compound registered an inhibition at 1000 µM in data set [14] of 70.6%. In addition, the inhibition at 2000 µM in data set [15] worked out at 98.8%. The inhibition at 500 µM in data set [16] came out at 43.3%. Also, the inhibition result in the data set with Erythrocyte is “Dose-dependent effect”.

As for `COC(=O)c1ccnc(COc2ccc(OC)cc2C=O)c1`, the Activity entry in the data set with Red blood cell [12] and in the data set on Red blood cell [13] was “Dose-dependent effect” throughout. In addition, in data set [15], the inhibition at 2000 µM was > 90%. The inhibition result in the data set with Erythrocyte is “Dose-dependent effect”. Further, in the data set filed under Homo sapiens [22], the outcome was Active.
